Data as given in ChEMBL document CHEMBL4715729, “UPLC-QTOFMS(E)-Guided Dereplication of the Endangered Chinese Species Garcinia paucinervis to Identify Additional Benzophenone Derivatives” (J Nat Prod, 2016).

Assays:
Format in all cases: functional, cell-based
MCF7 = experiment: Cytotoxicity against human MCF7 cells assessed as reduction in cell viability measured after 48 hrs by WST assay; details: MCF7, 48 h
In short: (§1)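 Cells grown at 37 °C, 5% CO2 with 10% fetal calf serum and penicillin/streptomycin: MCF7 and MDA-MB-231 in DMEM glucose, SKBR3 in DMEM F12 glutamine. Seeded at 12×10^3 cells/well, dosed after 24 h at 5–200 μM from DMSO stocks (DMSO […]) for 48 h. Doxorubicin positive control. Read-out was 10% WST for 1 h in the dark, absorbance at 440 nm. Triplicate, % inhibition versus control, IC50 estimated.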

SK-BR-3 = experiment: Cytotoxicity against human SK-BR-3 cells assessed as reduction in cell viability measured after 48 hrs by WST assay; details: SK-BR-3, 48 h; in short: as §1
MDA-MB-231 = experiment: Cytotoxicity against human MDA-MB-231 cells assessed as reduction in cell viability measured after 48 hrs by WST assay; details: MDA-MB-231, 48 h; in short: as §1

Measured: IC50

CC(C)=CCC/C(C)=C/CC1(CC=C(C)C)C(=O)C(C(=O)c2ccc(O)c(O)c2)=C2OC(C)(C)C(O)C3OC23C1=O (stereo not given)
< 10 µM: all assays above

CC(C)=CCC/C(C)=C/C[C@]1(CC=C(C)C)C(=O)C2=C(OC(C)(C)C[C@H]2c2occc(=O)c2O)C(C(=O)c2ccc(O)c(O)c2)=C1O
< 10 µM: all assays above

CC(C)=CCC/C(C)=C/C[C@]1(CC=C(C)C)C(=O)C(O)=C(C(=O)c2ccc(O)c(O)c2)C1=O
< 10 µM: all assays above

CC(C)=CCC/C(C)=C/CC1(CC=C(C)C)C(=O)C(C(=O)c2ccc(O)c(O)c2)=C2OC(C)(C)CC3OC23C1=O (stereo not given)
< 10 µM: all assays above

CC(C)=CCC/C(C)=C/C[C@@]1(CC=C(C)C)C(=O)C2=C(OC(C)(C)C[C@H]2c2occc(=O)c2O)C(C(=O)c2ccc(O)c(O)c2)=C1O
< 10 µM: all assays above
